From ChEMBL document CHEMBL1154044, “5-Nitro-2-furyl derivative actives against Trypanosoma cruzi: preliminary in vivo studies” (Eur J Med Chem, 2009)
Calls of active or inactive are those of the source. The calls are words filed in the database; no cut-off is given here.

Legend:
Mus musculus [1] = assay: Toxicity in CD1 mouse assessed as glutamic-oxalacetate transaminase level at 300 mg/kg, ip after 3 days; type: organism-based; parameters: dose 300 mg/kg, route intraperitoneal; conditions: in vivo, 72 h
How it was run: (§1)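 Healthy female CD1 mice (5–7 per group) received a single oral dose of 450 mg/kg or an i.p. dose of 300 mg/kg, with vehicle controls. On day 3 they were sacrificed under ether anaesthesia. Blood was drawn from the subclavian artery and kept at 0 °C in EDTA or heparin. Leukocytes, haemoglobin, haematocrit, GPT and GOT were measured within 24 h and compared with normal ranges.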

Mus musculus [2] = assay: Toxicity in CD1 mouse assessed as leukocyte level at 300 mg/kg, ip after 3 days; type: organism-based; parameters: dose 300 mg/kg, route intraperitoneal; conditions: in vivo, 72 h; how it was run: as §1
Mus musculus [3] = assay: Toxicity in CD1 mouse assessed as glutamic-oxalacetate transaminase level at 450 mg/kg, po after 3 days; type: organism-based; parameters: dose 450 mg/kg, route oral; conditions: in vivo, 72 h; how it was run: as §1
Mus musculus [4] = assay: Toxicity in CD1 mouse assessed as survival at 450 mg/kg, po after 3 days; type: organism-based; parameters: dose 450 mg/kg, route oral; conditions: in vivo, 72 h
How it was run: (§2)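 Healthy 2-month-old female CD1 mice (20–22 g), groups of 5–7, given one oral dose by intragastric syringe or one i.p. injection. Compound suspended in saline:Tween 80 (4:1) with sonication just before dosing; vehicle-treated controls included. Weighed and observed daily over 3 days for skin, physical aspect, activity and faeces; survival recorded at day 3.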

Mus musculus [5] = assay: Toxicity in CD1 mouse liver at 300 mg/kg, ip after 3 days by histological study; type: organism-based; parameters: dose 300 mg/kg, route intraperitoneal; conditions: in vivo, 72 h
How it was run: (§3)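 Healthy female CD1 mice (20–22 g), 5–7 per group, given a single oral (intragastric) or i.p. dose in saline:Tween 80 (4:1) vehicle. Sacrificed on day 3 after ether anaesthesia. Organs fixed in 10% aqueous formalin for histology. Scored against untreated animals from no change to +++ (many changes).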

Mus musculus [6] = assay: Toxicity in CD1 mouse heart at 300 mg/kg, ip after 3 days by histological study; type: organism-based; parameters: dose 300 mg/kg, route intraperitoneal; conditions: in vivo, 72 h; how it was run: as §3
Mus musculus [7] = assay: Toxicity in CD1 mouse assessed as glutamic-pyruvate transaminase level at 300 mg/kg, ip after 3 days; type: organism-based; parameters: dose 300 mg/kg, route intraperitoneal; conditions: in vivo, 72 h; how it was run: as §1
Mus musculus [8] = assay: Toxicity in CD1 mouse assessed as leukocyte level at 450 mg/kg, po after 3 days; type: organism-based; parameters: dose 450 mg/kg, route oral; conditions: in vivo, 72 h; how it was run: as §1
Mus musculus [9] = assay: Toxicity in CD1 mouse assessed as glutamic-pyruvate transaminase level at 450 mg/kg, po after 3 days; type: organism-based; parameters: dose 450 mg/kg, route oral; conditions: in vivo, 72 h; how it was run: as §1
Mus musculus [10] = assay: Toxicity in CD1 mouse intestine at 300 mg/kg, ip after 3 days by histological study; type: organism-based; parameters: dose 300 mg/kg, route intraperitoneal; conditions: in vivo, 72 h; how it was run: as §3
Mus musculus [11] = assay: Toxicity in CD1 mouse brain at 300 mg/kg, ip after 3 days by histological study; type: organism-based; parameters: dose 300 mg/kg, route intraperitoneal; conditions: in vivo, 72 h; how it was run: as §3
Mus musculus [12] = assay: Toxicity in CD1 mouse assessed as survival at 300 mg/kg, ip after 3 days; type: organism-based; parameters: dose 300 mg/kg, route intraperitoneal; conditions: in vivo, 72 h; how it was run: as §2
Mus musculus [13] = assay: Toxicity in CD1 mouse brain at 450 mg/kg, po after 3 days by histological study; type: organism-based; parameters: dose 450 mg/kg, route oral; conditions: in vivo, 72 h; how it was run: as §3
Mus musculus [14] = assay: Toxicity in CD1 mouse assessed as decrease in weight respect to day zero at 450 mg/kg, po after 3 days; type: organism-based; parameters: dose 450 mg/kg, route oral; scale not given: the % may be the effect or the level left; conditions: in vivo, 72 h
How it was run: (§4)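 Healthy 2-month-old female CD1 mice (20–22 g, 5–7 per group) received one dose. Oral doses of 450 or 300 mg/kg were given by intragastric syringe; i.p. doses of 300 or 150 mg/kg by injection. Drugs were suspended in saline:Tween 80 (4:1), and a vehicle-only control was included. Mice were weighed and observed daily for 3 days. Weight change is expressed as percent relative to day zero.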

Mus musculus [15] = assay: Toxicity in CD1 mouse kidney at 450 mg/kg, po after 3 days by histological study; type: organism-based; parameters: dose 450 mg/kg, route oral; conditions: in vivo, 72 h; how it was run: as §3
Mus musculus [16] = assay: Toxicity in CD1 mouse assessed as increase in weight respect to day zero at 300 mg/kg, ip after 3 days; type: organism-based; parameters: dose 300 mg/kg, route intraperitoneal; conditions: in vivo, 72 h; how it was run: as §4
Mus musculus [17] = assay: Toxicity in CD1 mouse intestine at 450 mg/kg, po after 3 days by histological study; type: organism-based; parameters: dose 450 mg/kg, route oral; conditions: in vivo, 72 h; how it was run: as §3
Mus musculus [18] = assay: Toxicity in CD1 mouse assessed as haemoglobin level at 300 mg/kg, ip after 3 days; type: organism-based; parameters: dose 300 mg/kg, route intraperitoneal; conditions: in vivo, 72 h; how it was run: as §1
Mus musculus [19] = assay: Toxicity in CD1 mouse heart at 450 mg/kg, po after 3 days by histological study; type: organism-based; parameters: dose 450 mg/kg, route oral; conditions: in vivo, 72 h; how it was run: as §3
Mus musculus [20] = assay: Toxicity in CD1 mouse lung at 300 mg/kg, ip after 3 days by histological study; type: organism-based; parameters: dose 300 mg/kg, route intraperitoneal; conditions: in vivo, 72 h; how it was run: as §3
Mus musculus [21] = assay: Toxicity in CD1 mouse assessed as haemoglobin level at 450 mg/kg, po after 3 days; type: organism-based; parameters: dose 450 mg/kg, route oral; conditions: in vivo, 72 h; how it was run: as §1
Mus musculus [22] = assay: Toxicity in CD1 mouse liver at 450 mg/kg, po after 3 days by histological study; type: organism-based; parameters: dose 450 mg/kg, route oral; conditions: in vivo, 72 h; how it was run: as §3
Trypanosoma cruzi [23] = assay: Growth inhibition of Trypanosoma cruzi Tulahuen 2 epimastigote at 5 uM after 5 days; type: functional; parameters: Activity: scale not given: the % may be the effect or the level left; conditions: for inhibition of growth at 5 µM: Trypanosoma cruzi, Tulahuen 2, 120 h, read-out: GI
Mus musculus [24] = assay: Toxicity in CD1 mouse assessed as hematocrite level at 450 mg/kg, po after 3 days; type: organism-based; parameters: dose 450 mg/kg, route oral; conditions: in vivo, 72 h; how it was run: as §1
Mus musculus [25] = assay: Toxicity in CD1 mouse kidney at 300 mg/kg, ip after 3 days by histological study; type: organism-based; parameters: dose 300 mg/kg, route intraperitoneal; conditions: in vivo, 72 h; how it was run: as §3
Mus musculus [26] = assay: Toxicity in CD1 mouse lung at 450 mg/kg, po after 3 days by histological study; type: organism-based; parameters: dose 450 mg/kg, route oral; conditions: in vivo, 72 h; how it was run: as §3
Mus musculus [27] = assay: Toxicity in CD1 mouse assessed as hematocrite level at 300 mg/kg, ip after 3 days; type: organism-based; parameters: dose 300 mg/kg, route intraperitoneal; conditions: in vivo, 72 h; how it was run: as §1
Mus musculus [28] = assay: Toxicity in CD1 mouse assessed as increase in weight respect to day zero at 450 mg/kg, po after 3 days; conditions: in vivo, 72 h
Trypanosoma cruzi [29] = assay: Antitrypanosomal activity against Trypanosoma cruzi infected in po dosed CD1 mouse assessed as prevention of amastigote nest in heart administered daily for 14 days measured on day 45; type: functional, organism-based
How it was run: (§5)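 T. cruzi, a Uruguayan patient isolate, was inoculated intradermally into 2-month-old female CD1 mice (20–22 g). Dosing began on day 15 after parasitaemia was observed. Drugs were suspended in saline:Tween 80 (4:1) and given by intragastric syringe once daily for 14 days, with untreated controls. On day 45 after treatment start, heart and muscle sections were scored by two independent observers for amastigotes and inflammatory infiltrates. Groups had 5–7 mice.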

Trypanosoma cruzi [30] = assay: Antitrypanosomal activity against Trypanosoma cruzi infected in po dosed CD1 mouse assessed as prevention of inflammatory infiltrates in heart administered daily for 14 days measured on day 45; type: functional, organism-based; how it was run: as §5

SMILES | Activity (Mus musculus [1]) [IU/L] | Activity (Mus musculus [2]) [µL⁻¹] | Activity (Mus musculus [3]) [IU/L] | Activity (Mus musculus [4]) | Activity (Mus musculus [5]) | Activity (Mus musculus [6]) | Activity (Mus musculus [7]) [IU/L] | Activity (Mus musculus [8]) [µL⁻¹] | Activity (Mus musculus [9]) [IU/L] | Activity (Mus musculus [10]) | Activity (Mus musculus [11]) | Activity (Mus musculus [12]) | Activity (Mus musculus [13]) | Activity (Mus musculus [15]) | Activity (Mus musculus [16]) [%] | Activity (Mus musculus [17]) | Activity (Mus musculus [18]) [g/dL] | Activity (Mus musculus [19]) | Activity (Mus musculus [20]) | Activity (Mus musculus [21]) [g/dL] | other results
CCCCCCNC(=O)/C=C/c1ccc([N+](=O)[O-])o1 | 129 | 12100 | 69.8 | Non-toxic | Toxic | Toxic | 52.8 | 86000 | 22.7 | Non-toxic | Non-toxic | Non-toxic | Non-toxic | Non-toxic | 2 | Non-toxic | 11.3 | Toxic | Toxic | 11.5 | Activity (Mus musculus [14]): 0%; Activity (Mus musculus [22]): Toxic; inhibition of growth at 5 µM (Trypanosoma cruzi [23]): 82%; Activity (Mus musculus [24]): 30.4%; Activity (Mus musculus [25]): Non-toxic; Activity (Mus musculus [26]): Toxic
CCCCOC(=O)N/N=C/C=C/c1ccc([N+](=O)[O-])o1 | 76.5 | 31800 | 72 | Non-toxic | Toxic | Non-toxic | 17 | 26600 | 22.6 | Non-toxic | Non-toxic | Non-toxic | Non-toxic | Non-toxic | 2 | Non-toxic | 11.8 | Non-toxic | Non-toxic | 13.5 | Activity (Mus musculus [27]): 37.2%; Activity (Mus musculus [14]): 2%; Activity (Mus musculus [22]): Toxic; inhibition of growth at 5 µM (Trypanosoma cruzi [23]): 87%; Activity (Mus musculus [25]): Non-toxic; Activity (Mus musculus [26]): Non-toxic
CCCCCCOC(=O)N/N=C/C=C/c1ccc([N+](=O)[O-])o1 | 172 | 5300 | 164 | Non-toxic | Toxic | Non-toxic | 33 | 6600 | 42 | Non-toxic | Non-toxic | Non-toxic | Non-toxic | Toxic | 2 | Non-toxic | 12 | Non-toxic | Non-toxic | 13.5 | Activity (Mus musculus [28]): 2%; Activity (Mus musculus [27]): 22.9%; Activity (Trypanosoma cruzi [29]): Active; Activity (Trypanosoma cruzi [30]): Active; Activity (Mus musculus [22]): Toxic; Activity (Trypanosoma cruzi [23]): 86%; Activity (Mus musculus [24]): 42.1%; Activity (Mus musculus [25]): Non-toxic; Activity (Mus musculus [26]): Non-toxic
CCCCCCCOC(=O)N/N=C/C=C/c1ccc([N+](=O)[O-])o1 | 77.7 | 11100 | 139 | Non-toxic | Toxic | Non-toxic | 46.1 | 9010 | 62.7 | Non-toxic | Non-toxic | Non-toxic | Non-toxic | Non-toxic | 4 | Non-toxic | 14.2 | Non-toxic | Non-toxic | 13.4 | Activity (Mus musculus [14]): 0%; Activity (Mus musculus [22]): Toxic; inhibition of growth at 5 µM (Trypanosoma cruzi [23]): 90%; Activity (Mus musculus [24]): 39.4%; Activity (Mus musculus [25]): Non-toxic; Activity (Mus musculus [26]): Non-toxic
